Active and inactive are the calls of the source. The rule behind the calls is not given here.

Type in all cases: functional, cell-based
Assay [1] relates to MDA-MB-231. Nature of the assay: Induction of apoptosis in human MDA-MB-231 cells assessed as PARP cleavage at 20 uM after 15 hrs by Western blot analysis. Put shortly: (§1)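 Cells grown in MEM with 10% FBS, glutamine, penicillin/streptomycin, non-essential amino acids and 2× MEM vitamins; serum cut to 2% for treatment. Compounds dissolved in DMSO (40 mM stock); DMSO vehicle control. Treatment 15 h, then Western blot of whole-cell extracts for PARP cleavage. Primary antibody in 0.1% BSA/TBST overnight at 4 °C, then HRP-conjugated secondary. Two separate experiments.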
Background: In western blotting, separated proteins are transferred to a membrane and probed.

Assay [2] has as its system MCF7. The experiment in a line: Induction of apoptosis in human MCF7 cells assessed as PARP cleavage at 20 uM after 15 hrs by Western blot analysis. In a few lines: as §1
The species entered for a further assay is Mus musculus. Nature of the assay: Induction of apoptosis in mouse 66cl-4GFP cells assessed as PARP cleavage at 20 uM after 15 hrs by Western blot analysis. In a few lines: as §1
Assay [3] concerns MDA-MB-231. The experiment in a line: Induction of apoptosis in human MDA-MB-231 cells by AnnexinV/PI/FITC-based flow cytometric analysis.
In assay [4] the test system is MDA-MB-231. Nature of the assay: Induction of apoptosis in human MDA-MB-231 cells at 20 and 40 uM by […].
Assay [5] deals with MCF7. The experiment in a line: Induction of apoptosis in human MCF7 cells by AnnexinV/PI/FITC-based flow cytometric analysis. A general note: A flow cytometer gives signals particle by particle.
Assay [6] concerns MCF7. The experiment in a line: Induction of apoptosis in human MCF7 cells at 20 uM by AnnexinV/PI/FITC-based flow cytometric analysis.
Assay [7] has as its system MCF7. Nature of the assay: Induction of apoptosis in human MCF7 cells at 40 uM by AnnexinV/PI/FITC-based flow cytometric analysis.

For `CC(C)CCC[C@@H](C)CCC[C@@H](C)CCC[C@]1(C)CCc2cc(O)c(F)cc2O1`, the outcome in the assay on MDA-MB-231 [1], with MCF7 [2] and in the assay listed under Mus musculus was inactive.
Take `Cc1c(C)c2c(c(C)c1OCC(=O)O)CC[C@@](C)(COCCC(C)CCCC(C)CCCC(C)C)O2` (mixture of isomers): the concentration giving a half-maximal response (EC50) worked out at 18 µM with MDA-MB-231 [3] and 21 µM with MCF7 [5]. Also, the result in the assay on MDA-MB-231 [1], in the assay with MCF7 [2], in the assay listed under Mus musculus, in the assay on MDA-MB-231 [4], in the assay with MCF7 [6] and in the assay on MCF7 [7] was Active.
For `Cc1c(C)c2c(c(C)c1OCC(=O)O)CC[C@](C)(COCCC(C)CCCC(C)CCCC(C)C)O2` (mixture of isomers), the EC50 in the assay on MDA-MB-231 [3] amounted to 16 µM; in the assay on MCF7 [5], 29 µM. Moreover, the outcome with MDA-MB-231 [1], in the assay with MCF7 [2], in the assay listed under Mus musculus, in the assay on MDA-MB-231 [4] and in the assay with MCF7 [7] was Active.
As to `CC(C)CCCC(C)CCCC(C)CCCC1(C)CCc2cc(OCC(=O)O)c(F)cc2O1` (racemic), the figures for the EC50 with MDA-MB-231 [3] and in the assay on MCF7 [5] were 34 µM and 60 µM, respectively. Besides, the outcome in the assay with MCF7 [2] and in the assay listed under Mus musculus was Active.
Take `CC(C)CCCC(C)CCCC(C)CCOCC1(C)CCc2cc(OCC(=O)O)c(F)cc2O1` (racemic): the figures for the EC50 in the assay with MDA-MB-231 [3] and in the assay with MCF7 [5] were 27 µM and 35 µM, respectively. In addition, the result in the assay on MDA-MB-231 [1], in the assay with MCF7 [2], in the assay filed under Mus musculus, with MDA-MB-231 [4] and in the assay on MCF7 [7] was Active.
In the case of `CC(C)CCCC(C)CCCC(C)CCOCC1(C)CCc2cc(O)c(F)cc2O1` (racemic), in the assay on MCF7 [2], the outcome was Active.
In the case of `Cc1c(C)c2c(c(C)c1OCC(=O)O)CC[C@@](C)(CCC[C@H](C)CCC[C@H](C)CCCC(C)C)O2` [.ALPHA.-TOCOPHERYLOXYACETIC ACID], the values for the concentration giving a half-maximal response (EC50) in the assay with MDA-MB-231 [3] and in the assay on MCF7 [5] were 35 µM and 51 µM, respectively. The result in the assay with MDA-MB-231 [1], in the assay on MCF7 [2], in the assay listed under Mus musculus, in the assay on MDA-MB-231 [4], with MCF7 [6] and with MCF7 [7] was Active.

By EC50 is commonly meant the concentration that produces a half-maximal response. Read a high EC50 as lower potency in that assay.

For the origin of these results see ChEMBL document CHEMBL2150903, “Synthesis and screening of novel vitamin E derivatives for anticancer functions” (Eur J Med Chem, 2012).
